# The source made the active and inactive calls.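 The calls were made as follows, unless noted: active = visually confirmed hit in the image check and inhibition above 20%; inconclusive = visually confirmed hit but inhibition not above 20%; inactive = no visual hit in the image check.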
# Tests used:
# [1] = inhibitors of TNFa-induced NFkB p65 translocation, primary screen, imaging, HUVEC, MLSMR starter and 10KST1 sets (AID 438;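 active = inhibition above 20% together with a positive visual image hit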;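 also: compound added about 3h40 before a 20 min TNFalpha stimulation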;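 as to inhibition: signal is the nuclear over cytoplasmic p65 intensity ratio per well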); conditions: HUVEC TNFa-induced p65 nuclear translocation; cell count: measured here: nuclei count (cytotoxicity indicator), at 2.08 µM; inhibition: at 2 µM, stronger effect = higher value, 0% TNFa-plus-vehicle, 100% no-TNFa wells
# [2] = inhibitors of mutant huntingtin aggregation, primary screen, imaging, exon1htt(103Q)mCFP cells, high-content imaging (AID 483;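 active = visual image review flags a hit and inhibition of aggregation exceeds 20%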;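 also: compound exposure lasted 3 days before fixation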;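 as to nuclei count: percent of the per-plate median nuclei count of sample wells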); conditions: exon1htt(103Q)mCFP cell line, aggregate imaging, at 2 µM; inhibition of aggregation: stronger effect = higher value; nuclei count: measured here: cell count, toxicity
# [3] = inhibitors of E-selectin induction by TNFa, primary screen, imaging, HUVEC, immunofluorescence, MLSMR starter and 10KST1 sets (AID 487); conditions: HUVEC TNFalpha-induced E-selectin immunofluorescence imaging, at 2 µM; inhibition: stronger effect = higher value; nuclei count: measured here: cell number, toxicity;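 as to inhibition: signal is fraction of cell area covered by stained E-selectin grains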;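 as to nuclei count: 100% = median nuclei count of all wells on the same plate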
# [4] = molecular target: Voltage-gated potassium channel subunit beta-2 (Rattus norvegicus) (UniProt P62483); assay: KvBeta enzyme negative modulators, primary screen, biochemical, NADPH fluorescence (AID 622;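 active = fluorescence slope higher than the sample average by over 3 SD, cut at about -0.22 in these data, passing the limit was not always enough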;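 also: slope of raw intensity against log time taken from 70 to 1610 s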); conditions: recombinant KvBeta, 4-cyanobenzaldehyde reduction, at 10 µM, stronger effect = higher value
# [5] = molecular target: Voltage-gated potassium channel subunit beta-2 (Rattus norvegicus) (UniProt P62483); assay: KvBeta positive modulators, primary screen, biochemical, NADPH fluorescence (AID 623;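 active = NADPH fluorescence slope more negative than the mean of all samples by about 3 SD, 99.7% confidence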;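 also: fluorescence intensity change per second fitted from 20 to 320 s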); conditions: Recombinant KvBeta, NADPH fluorescence decrease slope, 10 min; at 10 µM; stronger effect = lower value
# [6] = molecular target: Muscarinic acetylcholine receptor M4 (Homo sapiens) (UniProt P08173); assay: compounds altering M4/GIRK thallium flux, either direction, primary screen, M4 allosteric agonist project, cell-based, HEK293 M4/GIRK, BTC-AM (AID 625;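 active = fluorescence slope after compound addition differing from the mean of all tested samples at 99.7% confidence, mostly higher but some lower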;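 also: thallium influx through GIRK channels coupled to M4 in HEK293 cells with BTC-AM dye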); conditions: at 10 µM, actives lie on both sides
# How it was run: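 Material – HEK293 cells with M4 receptor and GIRK channels · Buffer or medium – pH 7.3 thallium assay buffer · Doses – one dose, 10 µM final · Timing – cells overnight at 37 °C, BTC-AM loading 1 h, reads 2 min total · Measured by – kinetic fluorescence with BTC-AM dye · Controls – carbachol and DMSO controls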
# [7] = inhibitors of Sendai virus-induced IRF3 signaling, primary screen, TLR/RLR signaling modifier project, cell-based, Sendai virus stimulus, luciferase, 10K MLSCN set (AID 602276;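 active = inhibition at or above 50% at 10 µM; inactive = inhibition below 50%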;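 also: firefly luciferase from ISG56 promoter only with Renilla not read in this screen; 0% = Sendai virus plus DMSO and 100% = medium plus DMSO without virus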); conditions: HEK293 RL24 IRF3 luciferase reporter, at 10 µM, stronger effect = higher value
# [8] = inhibitors of poly I:C-induced TLR3 signaling, primary screen, cell-based, poly I:C stimulus, luciferase, 10K MLSCN set (AID 602277;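 active = inhibition of the reporter signal at or above 50%; inactive = inhibition below 50%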); conditions: HEK293-TLR3 RL24 IRF3 luciferase reporter, at 10 µM, stronger effect = higher value
# Chain of Voltage-gated potassium channel subunit beta-2 (Rattus norvegicus) (P62483 whole entry, looked up): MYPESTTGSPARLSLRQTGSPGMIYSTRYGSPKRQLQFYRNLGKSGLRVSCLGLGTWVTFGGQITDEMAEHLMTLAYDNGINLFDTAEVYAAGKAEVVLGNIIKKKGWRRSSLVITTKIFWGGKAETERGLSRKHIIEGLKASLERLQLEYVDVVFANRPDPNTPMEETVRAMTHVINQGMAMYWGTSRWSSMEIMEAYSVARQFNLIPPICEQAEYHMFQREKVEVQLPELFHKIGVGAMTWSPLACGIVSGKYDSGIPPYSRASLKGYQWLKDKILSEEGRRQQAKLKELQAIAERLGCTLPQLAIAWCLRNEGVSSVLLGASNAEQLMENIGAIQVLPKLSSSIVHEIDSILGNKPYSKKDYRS
# Chain of Muscarinic acetylcholine receptor M4 (Homo sapiens) (P08173 whole entry, looked up): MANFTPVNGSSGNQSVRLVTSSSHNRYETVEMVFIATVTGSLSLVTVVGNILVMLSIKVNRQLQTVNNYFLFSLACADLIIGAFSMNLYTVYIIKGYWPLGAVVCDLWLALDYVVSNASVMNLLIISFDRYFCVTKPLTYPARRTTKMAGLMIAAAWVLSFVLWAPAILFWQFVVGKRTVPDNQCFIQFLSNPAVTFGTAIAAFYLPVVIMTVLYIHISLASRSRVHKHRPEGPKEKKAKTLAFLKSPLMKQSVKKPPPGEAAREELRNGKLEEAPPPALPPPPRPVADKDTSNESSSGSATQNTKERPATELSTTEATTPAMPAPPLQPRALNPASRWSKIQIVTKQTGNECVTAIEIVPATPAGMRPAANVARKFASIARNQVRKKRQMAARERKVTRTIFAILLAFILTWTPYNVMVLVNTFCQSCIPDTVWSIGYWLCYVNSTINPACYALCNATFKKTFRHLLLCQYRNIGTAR
SMILES,cell count [1],inhibition [1],inhibition of aggregation [2],nuclei count [2] [%],inhibition [3],nuclei count [3] [%],fluorescence slope [4],NADPH fluorescence slope [5],fluorescence slope [6],inhibition [7],inhibition [8]
O=C(NCc1n[nH]c(=S)n1-c1ccc(F)cc1)c1ccco1,711,-16.8% (inactive),-0.3% (inactive),102,-72.4% (inactive),126,-0.463 (inactive),-2.7e-05 (inactive),0.00529 (inactive),12.1% (inactive),13.9% (inactive)
CCOC(=O)c1cccc(NC(=O)CSc2nnc(-c3ccoc3C)n2CCOC)c1,553,-9.5% (inactive),1% (inactive),89.7,-140% (inactive),133,-0.577 (inactive),7.3e-06 (inactive),0.00584 (inactive),18.8% (inactive),27.2% (inactive)
C=CCSc1nc2c(c(=O)[nH]c(=O)n2C)n1C(C)C,309,-11.3% (inactive),-2.8% (inactive),110,33% (inactive),97.6,-0.579 (inactive),8.7e-06 (inactive),0.00565 (inactive),2.75% (inactive),14.4% (inactive)
N#Cc1c(SCC(=O)N2CCOCC2)nsc1SCC(=O)N1CCOCC1,398,-8.5% (inactive),-6.4% (inactive),99.1,-45% (inactive),117,-0.565 (inactive),-2.7e-05 (inactive),0.0058 (inactive),3.35% (inactive),4.99% (inactive)
CCNc1nc(NCC)n2c(SCc3nc4ccccc4c(=O)[nH]3)nnc2n1,554,-3.9% (inactive),9.2% (inactive),84.7,-31.4% (inactive),113,-0.539 (inactive),-0.000149 (inactive),0.00293 (inactive),-0.856% (inactive),-4.01% (inactive)
O=C(c1nc2n(n1)C(c1ccc(Cl)cc1)C=C(c1ccccc1)N2)N1CCOCC1 (stereo not drawn),811,-3.9% (inactive),10.6% (inactive),126,14.2% (inactive),110,-0.0865 (active),-1.6e-06 (inactive),0.00624 (inactive),9.43% (inactive),-4.24% (inactive)
Cc1ccc(C)c(Cn2c(=O)n(CCC(=O)NCc3ccco3)c(=O)c3sccc32)c1,506,-4.5% (inactive),3.9% (inactive),95.3,17.2% (inactive),93.3,-0.572 (inactive),-5.2e-06 (inactive),0.00734 (inactive),19.5% (inactive),16.1% (inactive)
O=c1oc(-c2ccco2)nc2ccccc12,460,1% (inactive),2.1% (inactive),92.5,-332% (inactive),132,-0.559 (inactive),-4.2e-05 (inactive),0.00609 (inactive),13.9% (inactive),15.3% (inactive)
